Source: ChEMBL document CHEMBL1127081, “Synthesis of 2,4-disubstituted thiazoles and selenazoles as potential antifilarial and antitumor agents. 2. 2-Arylamido and 2-alkylamido derivatives of 2-amino-4-(isothiocyanatomethyl)thiazole and 2-amino-4-(isothiocyanatomethyl)selenazole” (J Med Chem, 1993)
The source made the active and inactive calls. The calls are words filed in the database; no cut-off is given here.

How the values were obtained:
L1210 [1] = test: Screen growth rate of L1210 leukemic cells in the presence of compound at 100 uM expressed as percent of control; format: functional, Mus musculus
Method in brief: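 L1210 cells grown in static suspension at 38 °C in Fischer's medium with continuous 100 μM compound for 3 days. Growth rate = ratio of control to treated population doubling time, expressed as % of control; if growth slowed, the final rate over the 3-day period was used.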

L1210 [2] = test: Compound was tested in vitro for antiproliferative activity against L1210 leukemic cells; format: functional, cell-based; conditions: Mus musculus
Method in brief: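 Mouse L1210 leukemia cells grown in static suspension culture at 38 °C in Fischer's medium. Cells were exposed continuously to a range of concentrations for 3 days. Growth rate = control doubling time / treated doubling time, as % of control; the final rate was used if growth slowed. IC50 = concentration reducing growth rate to 50% of control.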

Acanthocheilonema viteae = test: Antifilarial activity against adult worm of A. viteae in jirds at 100 mg/kg x 5 days administered subcutaneously; No activity; format: functional, organism-based; parameters: dose 100 mg/kg
Brugia pahangi = test: Compound tested for anti-filarial activity against adult worm of Brugia pahangi in jirds at 100 mg/kg x 5 days administered subcutaneously; No activity; format: functional, organism-based; parameters: dose 100 mg/kg
L1210 [3] = test: Compound was tested in vitro for antiproliferative activity against L1210 leukemic cells; No significant inhibition; format: functional, cell-based, Mus musculus
[4] = biological target: GMP synthase [glutamine-hydrolyzing] (Mus musculus, UniProt Q3THK7); test: In vitro inhibitory activity against partially purified GMP synthetase in L1210 cells
Chain of GMP synthase [glutamine-hydrolyzing] (Q3THK7 whole entry): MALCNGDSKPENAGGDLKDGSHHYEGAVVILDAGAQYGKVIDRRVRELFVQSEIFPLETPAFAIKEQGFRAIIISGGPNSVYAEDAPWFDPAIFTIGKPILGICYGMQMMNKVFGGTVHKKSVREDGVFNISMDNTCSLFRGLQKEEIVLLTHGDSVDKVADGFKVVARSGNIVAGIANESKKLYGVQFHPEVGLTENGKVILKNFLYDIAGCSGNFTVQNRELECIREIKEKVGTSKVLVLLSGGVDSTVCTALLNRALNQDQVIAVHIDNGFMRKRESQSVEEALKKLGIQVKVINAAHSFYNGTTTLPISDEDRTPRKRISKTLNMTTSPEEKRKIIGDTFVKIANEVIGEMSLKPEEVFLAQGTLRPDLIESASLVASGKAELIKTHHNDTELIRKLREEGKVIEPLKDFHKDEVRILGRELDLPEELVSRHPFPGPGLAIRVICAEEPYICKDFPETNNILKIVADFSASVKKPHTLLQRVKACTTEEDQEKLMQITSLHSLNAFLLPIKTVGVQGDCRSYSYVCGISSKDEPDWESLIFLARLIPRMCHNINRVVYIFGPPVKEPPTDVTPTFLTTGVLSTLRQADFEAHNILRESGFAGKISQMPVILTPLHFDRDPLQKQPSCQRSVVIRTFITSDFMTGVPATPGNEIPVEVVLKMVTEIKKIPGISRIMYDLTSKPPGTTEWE

| Compound | GR (L1210 [1]) | IC50 (L1210 [2]) | Activity (Acanthocheilonema viteae) | Activity (Brugia pahangi) | IC50 (L1210 [3]) | IC50 [4] |
| --- | --- | --- | --- | --- | --- | --- |
| O=C(Nc1nc(CN=C=S)cs1)c1ccc(Cl)cc1 | 0% | 0.22 µM | inactive | inactive | – | – |
| O=C(Nc1nc(CN=C=S)cs1)C(F)(F)F | 20% | – | inactive | inactive | – | – |
| COc1ccc(C(=O)Nc2nc(CN=C=S)cs2)cc1 | 0% | 0.44 µM | inactive | inactive | – | – |
| COC(=O)Nc1nc(CN=C=S)cs1 | – | – | inactive | inactive | – | – |
| O=C(Nc1nc(CCl)c[se]1)c1ccccc1 | 101% | – | inactive | inactive | Not Active | – |
| Cc1ccc(C(=O)Nc2nc(CN=C=S)cs2)cc1 | 25% | 0.48 µM | inactive | inactive | – | – |
| O=C(Nc1nc(CN=C=S)cs1)c1ccc(Cl)c(Cl)c1 | 0% | 0.82 µM | inactive | inactive | – | – |
| CC(C)(C)C(=O)Nc1nc(CN=C=S)c[se]1 | 0% | 18 µM | inactive | inactive | – | – |
| O=C(Nc1nc(CCl)cs1)c1ccccc1 | 100% | – | inactive | inactive | Not Active | – |
| CC(C)(C)C(=O)Nc1nc(CN=C=S)cs1 | 28% | 4.3 µM | inactive | inactive | – | – |
| O=C(Nc1nc(CN=C=S)c[se]1)c1ccccc1 | 13% | 0.9 µM | inactive | inactive | – | – |
| CC(=O)Nc1nc(CN=C=S)c[se]1 | 14% | 30 µM | inactive | inactive | – | – |
| O=C(Nc1nc(CN=C=S)cs1)c1ccc(C(F)(F)F)cc1 | 0% | 0.5 µM | inactive | inactive | – | – |
| Nc1nc(CN=C=S)c[se]1 | 0% | 21 µM | inactive | inactive | – | – |
| CC(C)C(=O)Nc1nc(CN=C=S)c[se]1 | 0% | 28 µM | inactive | inactive | – | – |
| O=C(Nc1nc(CN=C=S)cs1)c1ccccc1 | 0% | 0.2 µM | inactive | inactive | – | 350 nM |
| CC(=O)Nc1nc(CCl)cs1 | 75% | > 100 µM | inactive | inactive | – | – |
| Nc1nc(CN=C=S)cs1 | 0% | 26 µM | inactive | inactive | – | – |
| CCC(=O)Nc1nc(CN=C=S)c[se]1 | 0% | 3.5 µM | inactive | inactive | – | – |
| CC(=O)Nc1nc(CN=C=S)cs1 | 1% | 5.2 µM | inactive | inactive | – | – |
| CCC(=O)Nc1nc(CN=C=S)cs1 | 0% | 6.8 µM | inactive | inactive | – | – |
| CC(=O)Nc1nc(CCl)c[se]1 | 65% | > 100 µM | inactive | inactive | – | – |
| CC(C)C(=O)Nc1nc(CN=C=S)cs1 | 0% | 8.2 µM | inactive | inactive | – | – |
| CC(C)(C)c1ccc(C(=O)Nc2nc(CN=C=S)cs2)cc1 | 72% | > 100 µM | inactive | inactive | – | – |
| O=C(Nc1nc(CN=C=S)cs1)c1ccc(F)cc1 | 0% | 1.1 µM | inactive | inactive | – | – |
